According to publication PMC7357173 (Toxicological Sciences, 2020):
Where a name gives a salt, the structure may show the parent alone.

Experiments:
Assay type in all cases: cell-based, human
HepG2 cells [1] = assay: Phospholipidosis; conditions: HepG2, 24 h
In short: (§1)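 High-content imaging of HepG2 seeded at 10 000 (24 h) or 12 500 (6, 1 h) cells/well and adhered overnight. Triplicate wells at 8 concentrations, 0.5% DMSO. Mito-mass stained with a mitochondria-specific fluorescent dye; PLD detected by a dye conjugating to phospholipids. Cells fixed in 4% formaldehyde with Hoechst 33342 where required. Eight fields imaged per well (10×); intensity compared against vehicle wells.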

HepG2 cells [2] = assay: Glutathione content
HepG2 cells [3] = assay: Cellular ATP
In short: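 HepG2 in supplemented MEM (10% FBS), kept below 85% confluence and ≤8 passages. Treated with 8-point dilutions from DMSO stocks (0.5% DMSO final) at 37°C, 5% CO2. Cellular ATP read by CellTiterGlo luminescence, normalized to vehicle wells as fold change. Run once, triplicate wells per concentration. PoD taken from Bayesian concentration–response fits.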

HepG2 cells [4] = assay: Cellular stress panel as a whole; conditions: for bioactivity group: HepG2 cellular stress panel
In short: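 HepG2 exposed 1, 6 or 24 h to 8 nominal concentrations (0.5% DMSO), one run, 3 technical replicates each. Per-plate raw values divided by the median control and log2-transformed; concentrations log10-transformed. Bayesian fit with a Student's t (5 df) replicate model and well-position scale term. PoD found by linear interpolation; CDS is the fraction of 10 000 samples yielding a PoD.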

IL-8 = IL-8 secretion, ELISA of HepG2 supernatants; conditions: HepG2, 24 h
In short: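 HepG2 grown and exposed as for the other assays: 8 concentrations from DMSO stocks, 0.5% DMSO final, 37°C, 5% CO2, triplicate wells, one run. 50 µl of supernatant collected after the incubation and assayed for IL-8 by ELISA kit. Values divided by the plate median control, log2-transformed and fitted by Bayesian concentration–response modelling to give PoD.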

HepG2 cells [5] = assay: Mitochondrial mass; conditions: HepG2, 1, 6 and 24 h; subcytotoxic PoD
In short: as §1

HepG2 cells [6] = assay: Oxygen consumption rate
In short: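 HepG2 seeded at 16 000 cells/well, attached overnight, then treated 1, 6 or 24 h; the final 60 min was in unbuffered DMEM (10 mM glucose, 30 mM NaCl, 1 mM pyruvate, 2 mM L-alanyl-glutamine, pH 7.4, 37°C). Four baseline and six post-compound reads (3-min mix, 4-min read). Then oligomycin 1 μM, FCCP 0.5 μM and rotenone/antimycin A 1 μM each. Values baseline-normalized and corrected for nonmitochondrial OCR.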

HepG2 cells [7] = assay: Mitochondrial ROS; conditions: HepG2, all timepoints, highest concentration

SMILES: O=c1ccc2ccccc2o1 [Coumarin]
- change in phospholipidosis (HepG2 cells [1]): decrease
- change in glutathione (HepG2 cells [2]; HepG2, 24 h): increase
- change in cellular ATP (lowest PoD) (HepG2 cells [3]; HepG2, 6 and 24 h): decrease
- all PoDs of the panel (HepG2 cells [4]; HepG2, around the top concentration tested): ~1000 µM
- bioactivity group (HepG2 cells [4]): 1
- change in IL-8 (IL-8): decrease

SMILES: O=C(O)Cc1ccccc1Nc1c(Cl)cccc1Cl [Diclofenac, Diclofenac sodium salt]
- estimated plasma Cmax compared with minimum PoD (HepG2 cells [4]; total Cmax of Table 2 vs nominal in vitro PoD): approximately one order of magnitude below the lowest PoD

SMILES: COc1cccc2c1C(=O)c1c(O)c3c(c(O)c1C2=O)C[C@@](O)(C(=O)CO)C[C@@H]3O[C@H]1C[C@H](N)[C@H](O)[C@H](C)O1 [Doxorubicin, Doxorubicin hydrochloride]
- change in glutathione (HepG2 cells [2]; HepG2, 1 h): Increases
- change in glutathione (HepG2 cells [2]; HepG2, 24 h): loss
- change in cellular ATP (HepG2 cells [3]; HepG2, 6 h): increases
- change in cellular ATP (HepG2 cells [3]; HepG2, 24 h): loss
- change in mitochondrial mass (HepG2 cells [5]): increases

SMILES: NC(=O)c1cccnc1 [Niacinamide, Nicotinamide]
- change in IL-8 (IL-8): small but appreciable decrease

SMILES: OCCOc1ccccc1 [Phenoxyethanol, 2-Phenoxyethanol]
- concentration-responses among all 36 biomarkers (HepG2 cells [4]; HepG2, up to 1000 µM): no concentration-responses could be detected

SMILES: CCc1ccc(CCOc2ccc(CC3SC(=O)NC3=O)cc2)nc1 (stereo not drawn) [Pioglitazone, Pioglitazone hydrochloride]
- change in OCR and reserve capacity (HepG2 cells [6]; HepG2, concentrations between 40 and 100 µM): increase
- change in OCR and reserve capacity (HepG2 cells [6]; HepG2, concentrations up to 10 µM): decrease

SMILES: C[S+]([O-])CCCCN=C=S [Sulforaphane, L-Sulforaphane]
- bioactivity group (HepG2 cells [4]): 3

SMILES: Oc1cc(Cl)ccc1Oc1ccc(Cl)cc1Cl [Triclosan]
- change in cellular ATP (HepG2 cells [3]; HepG2, 6 h): increase
- change in cellular ATP (HepG2 cells [3]; HepG2, 24 h): reduction
- increase in mitochondrial superoxide (MitoROS) (HepG2 cells [7]): 2- to 4 fold

SMILES: Cc1c(C)c2c(c(C)c1O)CCC(C)(COc1ccc(CC3SC(=O)NC3=O)cc1)O2 (stereo not drawn) [Troglitazone]
- effect on OCR (HepG2 cells [6]; HepG2, two highest concentrations (40 and 100 µM)): reduced the OCR near to zero
